In ChEMBL document CHEMBL3351962, “Discovery of 1H-indole-2-carboxamides as novel inhibitors of the androgen receptor binding function 3 (BF3)” (J Med Chem, 2014):
Active and inactive are the calls of the source. The rule behind the calls is not given here.

What was measured:
[1] = biological target: T1, Androgen receptor (Homo sapiens) (UniProt P10275); assay: Displacement of androgen from androgen binding site of androgen receptor (unknown origin)
T1 sequence (whole entry): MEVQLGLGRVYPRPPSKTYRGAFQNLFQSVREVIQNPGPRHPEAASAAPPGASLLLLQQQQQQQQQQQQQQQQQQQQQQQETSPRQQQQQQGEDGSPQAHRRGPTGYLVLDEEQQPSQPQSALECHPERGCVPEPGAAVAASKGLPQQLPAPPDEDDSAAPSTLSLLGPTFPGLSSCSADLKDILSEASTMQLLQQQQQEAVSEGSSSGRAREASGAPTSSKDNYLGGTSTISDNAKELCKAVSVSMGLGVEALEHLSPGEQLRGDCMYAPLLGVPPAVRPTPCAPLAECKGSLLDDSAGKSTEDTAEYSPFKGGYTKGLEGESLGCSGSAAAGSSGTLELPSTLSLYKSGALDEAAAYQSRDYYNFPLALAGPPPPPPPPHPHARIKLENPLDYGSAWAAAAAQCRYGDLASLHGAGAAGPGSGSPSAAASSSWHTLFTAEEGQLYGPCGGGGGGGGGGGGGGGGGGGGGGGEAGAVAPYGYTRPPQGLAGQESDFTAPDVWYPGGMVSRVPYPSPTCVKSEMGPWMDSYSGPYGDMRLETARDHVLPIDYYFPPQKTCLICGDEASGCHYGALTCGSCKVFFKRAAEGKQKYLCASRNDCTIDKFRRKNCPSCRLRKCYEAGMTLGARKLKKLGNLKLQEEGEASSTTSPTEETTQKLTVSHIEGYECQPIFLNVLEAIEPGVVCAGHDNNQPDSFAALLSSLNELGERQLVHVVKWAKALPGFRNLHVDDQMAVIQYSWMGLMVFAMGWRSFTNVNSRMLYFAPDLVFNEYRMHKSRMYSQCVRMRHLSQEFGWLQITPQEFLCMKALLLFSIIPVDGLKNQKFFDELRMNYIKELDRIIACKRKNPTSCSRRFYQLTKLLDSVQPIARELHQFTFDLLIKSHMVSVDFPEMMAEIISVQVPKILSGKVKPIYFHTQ

[2] = biological target: T2, Androgen receptor (Homo sapiens, UniProt P10275); assay: Inhibition of androgen receptor binding function 3 in human LNCAP cells containing androgen-responsive probasin-derived promoter assessed as reduction in PSA expression after 3 days by […] assay; assay type: cell-based
T2 sequence (P10275 whole entry): T1 sequence (whole entry)
Outline: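 PSA levels measured in LNCaP cells across a dose range (0−6.25 μM in dose-response curve); IC50 from the dose-dependent decrease of PSA.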

[3] = biological target: T1, Androgen receptor (Homo sapiens); assay: Displacement of SRC2 peptide from activation function 2 domain of androgen receptor (unknown origin)
[4] = biological target: T1, Androgen receptor (Homo sapiens); assay: Inhibition of androgen receptor binding function 3 in eGFP-expressing human LNCAP cells containing androgen-responsive probasin-derived promoter assessed as reduction in androgen receptor transcriptional activity at 3 uM after 3 days; assay type: cell-based
[5] = biological target: T2, Androgen receptor; assay: Inhibition of androgen receptor binding function 3 in eGFP-expressing human LNCAP cells containing androgen-responsive probasin-derived promoter assessed as reduction in androgen receptor transcriptional activity after 3 days; assay type: cell-based
Outline: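 eGFP reporter of AR transcriptional activity in LNCaP cells; concentration titration (0−12.5 μM in dose-response); mean of two independent experiments in triplicate (n = 6), SEM; IC50 by fitting log inhibitor concentration vs % activation.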

[6] = Solubility of the compound at high drug level; assay type: physicochemical
[7] = system: MR49F; assay: Antiproliferative activity against enzalutamide-resistant human MR49F cells at 10 uM after 4 days by MTS assay; assay type: functional, cell-based
[8] = system: PC-3; assay: Antiproliferative activity against androgen receptor-independent human PC3 cells after 4 days by MTS assay; assay type: functional, cell-based
Outline: (§1)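 MTS viability assay in LNCaP (androgen-stimulated), enzalutamide-resistant MR49F (LNCaP-derived) and androgen-independent PC3 cells; compounds added in serial concentrations, viability read after 4 days of incubation; IC50 from dose-response curves.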

[9] = system: LNCaP; assay: Antiproliferative activity against human LNCAP cells after 4 days by MTS assay; assay type: functional, cell-based; details: 96 h; outline: as §1
[10] = Antiproliferative activity against enzalutamide-resistant human MR49F cells after 4 days by MTS assay; assay type: functional, cell-based; details: 96 h; outline: as §1
[11] = biological target: T2, Androgen receptor
[12] = biological target: T1, Androgen receptor (Homo sapiens); assay: Direct reversible binding affinity to super-streptavidin bound biotinylated androgen receptor ligand binding domain (unknown origin) expressed in Escherichia coli BL21 by bio-layer Interferometry assay
Outline: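 Biolayer interferometry of direct, reversible binding to AR LBD; dose-response with compound at 0−50 μM or 0−100 μM.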

## O=C(c1cc2ccc(F)cc2[nH]1)N(Cc1ccco1)Cc1ccco1
[1]
  inhibition: inactive
[2]
  IC50: 5.48 µM
[3]
  inhibition: inactive
[4]
  inhibition: > 50%
[5]
  IC50: 4.04 µM

## CN(Cc1cccs1)C(=O)c1cc2ccc(F)cc2[nH]1
[1]
  inhibition: inactive
[2]
  IC50: 5.45 µM
[3]
  inhibition: inactive
[4]
  inhibition: > 50%
[5]
  IC50: 3.38 µM

## Cc1ccc2cc(C(=O)N(Cc3ccco3)C(C)C)[nH]c2c1
[1]
  inhibition: inactive
[2]
  IC50: 0.85 µM
[3]
  inhibition: inactive
[4]
  inhibition: > 50%
[5]
  IC50: 1.02 µM

## N#CCCN(Cc1ccccc1)C(=O)c1cc2ccccc2[nH]1
[1]
  inhibition: inactive
[2]
  IC50: 4.58 µM
[3]
  inhibition: inactive
[4]
  inhibition: > 50%
[5]
  IC50: 7.51 µM

## CC(C)N(Cc1ccco1)C(=O)c1cc2ccc(F)cc2[nH]1
[1]
  inhibition: inactive
[2]
  IC50: 0.53 µM
[3]
  inhibition: inactive
[4]
  inhibition: > 50%
[6]
  solubility: Insoluble
[5]
  IC50: 0.43 µM

## CNC(=O)c1ccc(N2C(=S)N(c3ccc(C#N)c(C(F)(F)F)c3)C(=O)C2(C)C)cc1F
[7]
  inhibition: inactive

## Cc1ccc2[nH]c(C(=O)N(Cc3ccco3)C(C)C)cc2c1
[1]
  inhibition: inactive
[2]
  IC50: 1.2 µM
[3]
  inhibition: inactive
[4]
  inhibition: > 50%
[5]
  IC50: 1.3 µM

## COCCN(Cc1ccco1)C(=O)c1cc2cc(F)ccc2[nH]1
[1]
  inhibition: inactive
[2]
  IC50: 6.62 µM
[3]
  inhibition: inactive
[4]
  inhibition: > 50%
[5]
  IC50: 6.47 µM

## CC(C)N(Cc1ccco1)C(=O)c1cc2cc(F)ccc2[nH]1
[1]
  inhibition: inactive
[2]
  IC50: 0.5 µM
[3]
  inhibition: inactive
[4]
  inhibition: > 50%
[6]
  solubility: Insoluble
[5]
  IC50: 0.6 µM

## CN(Cc1ccc(Br)s1)C(=O)c1cc2ccc(F)cc2[nH]1
[1]
  inhibition: inactive
[2]
  IC50: 3.06 µM
[3]
  inhibition: inactive
[4]
  inhibition: > 50%
[5]
  IC50: 3.53 µM

## Cc1ccc(CN(C)C(=O)c2cc3cc(F)ccc3[nH]2)o1
[1]
  inhibition: inactive
[2]
  IC50: 6.56 µM
[3]
  inhibition: inactive
[4]
  inhibition: > 50%
[5]
  IC50: 9.44 µM

## Cc1ccc(CN(C(=O)c2cc3ccc(F)cc3[nH]2)C(C)C)o1
[1]
  inhibition: inactive
[8]
  inhibition: inactive
[2]
  IC50: 0.84 µM
[9]
  IC50: 0.55 µM
[3]
  inhibition: inactive
[4]
  inhibition: > 50%
[10]
  IC50: 1.31 µM
[5]
  IC50: 0.7 µM
[11]
  IC50: 2.18 µM
[12]
  Activity: Active

## Cc1ccc2cc(C(=O)N(Cc3ccc(C)o3)C(C)C)[nH]c2c1
[1]
  inhibition: inactive
[2]
  IC50: 1.65 µM
[3]
  inhibition: inactive
[4]
  inhibition: > 50%
[5]
  IC50: 2.89 µM

## Cc1ccc(CN(C(=O)c2cc3cc(F)ccc3[nH]2)C(C)C)o1
[1]
  inhibition: inactive
[2]
  IC50: 1.38 µM
[3]
  inhibition: inactive
[4]
  inhibition: > 50%
[5]
  IC50: 1.1 µM

## CN(Cc1ccc(Br)o1)C(=O)c1cc2ccc(F)cc2[nH]1
[1]
  inhibition: inactive
[2]
  IC50: 8.09 µM
[3]
  inhibition: inactive
[4]
  inhibition: > 50%
[5]
  IC50: 15.7 µM

## CC(C)N(Cc1ccco1)C(=O)c1cc2cc(C(F)(F)F)ccc2[nH]1
[1]
  inhibition: inactive
[2]
  IC50: 5.29 µM
[3]
  inhibition: inactive
[4]
  inhibition: > 50%
[5]
  IC50: 5.2 µM

## Cc1ccc2[nH]c(C(=O)N(Cc3ccc(C)o3)C(C)C)cc2c1
[1]
  inhibition: inactive
[2]
  IC50: 1.77 µM
[3]
  inhibition: inactive
[4]
  inhibition: > 50%
[5]
  IC50: 2.67 µM

## Cc1ccc(CN(C(=O)c2cc3cccc(F)c3[nH]2)C(C)C)o1
[1]
  inhibition: inactive
[2]
  IC50: 1.2 µM
[3]
  inhibition: inactive
[4]
  inhibition: > 50%
[5]
  IC50: 1 µM

## Cc1ccc(CN(C(=O)c2cc3ccccc3[nH]2)C(C)C)o1
[1]
  inhibition: inactive
[2]
  IC50: 3.42 µM
[3]
  inhibition: inactive
[4]
  inhibition: > 50%
[5]
  IC50: 3.32 µM
[12]
  Activity: Dose-dependent effect
